According to ChEMBL document CHEMBL1144541, “Antinociceptive and antiinflammatory activities and QSAR studies on 2-substituted-4,5-diphenyl-1H-imidazoles” (2007):

What was measured:
Assay type in all cases: functional
Mus musculus [1] = experiment: Antinociceptive activity in ip dosed Swiss albino mouse assessed as latency time after 30 mins by tail flick method
Procedure, shortened: (§1)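 Swiss albino mice (20–25 g) received compounds ip at 9.5–12.58 mg/kg in 0.2% Tween suspension. Tail-flick latency to radiant heat was measured, with stimulus intensity set to give a 3–4 s baseline. Readings were taken just before injection and at 15, 30, 60 and 120 min after. Significance was assessed by Student's t test.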

Mus musculus [2] = experiment: Antinociceptive activity in ip dosed Swiss albino mouse assessed as latency time after 120 mins by tail flick method; procedure, shortened: as §1
Mus musculus [3] = experiment: Antinociceptive activity in ip dosed Swiss albino mouse assessed as latency time after 15 mins by tail flick method; procedure, shortened: as §1
Mus musculus [4] = experiment: Antinociceptive activity in ip dosed Swiss albino mouse assessed as latency time by hot plate method
Procedure, shortened: (§2)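 Swiss albino mice (20–25 g) were housed 7 days at 30 ± 1 °C before testing, in groups of six. Compounds were given ip at 9.5–12.58 mg/kg as a 0.2% Tween suspension. Mice were placed on a 55 ± 0.5 °C hot plate before dosing and at 15, 30, 60 and 120 min after dosing, with a 15 s cut-off. Significance was assessed by Student's t test.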

Rattus norvegicus = experiment: Antiinflammatory activity assessed as reduction of carrageenan-induced paw volume in intraperitoneally dosed Wistar rat after 3 hrs; parameters: scale not given: the % may be the effect or the level left
Procedure, shortened: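 Wistar rats of either sex (120–150 g) were dosed ip with compounds at 9.5–12.58 mg/kg in 0.2% Tween suspension. After 1 h, 0.05 ml of 1.0% w/v carrageenan in 0.9% NaCl was injected into the left hind paw. Paw volume was measured by mercury-displacement plethysmometry before injection and at 1, 2 and 3 h. Percent inhibition of the 3 h swelling was calculated.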

Mus musculus [5] = experiment: Antinociceptive activity in ip dosed Swiss albino mouse assessed as latency time after 60 mins by tail flick method; procedure, shortened: as §1
Mus musculus [6] = experiment: Antinociceptive activity in ip dosed Swiss albino mouse assessed as latency time after 30 mins by hot plate method; procedure, shortened: as §2
Mus musculus [7] = experiment: Antinociceptive activity in ip dosed Swiss albino mouse assessed as latency time after 120 mins by hot plate method; procedure, shortened: as §2
Mus musculus [8] = experiment: Antinociceptive activity in ip dosed Swiss albino mouse assessed as latency time after 60 mins by hot plate method; procedure, shortened: as §2
Mus musculus [9] = experiment: Antinociceptive activity in ip dosed Swiss albino mouse assessed as latency time by tail flick method; procedure, shortened: as §1
Mus musculus [10] = experiment: Antinociceptive activity in ip dosed Swiss albino mouse assessed as latency time after 15 mins by hot plate method; procedure, shortened: as §2

SMILES | Activity (Mus musculus [1]) | Activity (Mus musculus [2]) | Activity (Mus musculus [3]) | Activity (Mus musculus [4]) | Activity (Rattus norvegicus) | Activity (Mus musculus [5]) | Activity (Mus musculus [6]) | Activity (Mus musculus [7]) | Activity (Mus musculus [8]) | Activity (Mus musculus [9]) | Activity (Mus musculus [10])
Ic1ccc(-c2nc(-c3ccccc3)c(-c3ccccc3)[nH]2)cc1 | 5.21 s | 6.5 s | 4.26 s | 4.45 s | 27.91% | 5.89 s | 5.33 s | 6.18 s | 6.18 s | 4.16 s | 4.64 s
Oc1ccc(-c2nc(-c3ccccc3)c(-c3ccccc3)[nH]2)cc1 | 6.79 s | 10.33 s | 4.48 s | 4.55 s | 83.73% | 8.18 s | 7.21 s | 10.33 s | 8.63 s | 4.4 s | 4.81 s
Fc1ccc(-c2nc(-c3ccccc3)c(-c3ccccc3)[nH]2)cc1 | 7.14 s | 10.67 s | 4.87 s | 4.78 s | 79.07% | 8.92 s | 7.5 s | 10.83 s | 9.33 s | 4.55 s | 4.93 s
Cc1cccc(-c2nc(-c3ccccc3)c(-c3ccccc3)[nH]2)c1 | 4.48 s | 5.93 s | 4.1 s | 4.56 s | 9.31% | 5.89 s | 4.63 s | 5.72 s | 4.67 s | 4.1 s | 4.6 s
C=CCc1nc(-c2ccccc2)c(-c2ccccc2)[nH]1 | 4.23 s | 4.29 s | 4.02 s | 4.66 s | 32.56% | 4.27 s | 5.12 s | 5.47 s | 5.33 s | 3.98 s | 5.08 s
Clc1ccc(-c2nc(-c3ccccc3)c(-c3ccccc3)[nH]2)cc1 | 6.92 s | 10.5 s | 4.67 s | 4.66 s | 81.4% | 8.37 s | 7.43 s | 10.35 s | 8.98 s | 4.52 s | 4.9 s
Brc1ccc(-c2nc(-c3ccccc3)c(-c3ccccc3)[nH]2)cc1 | 5.33 s | 6.83 s | 4.45 s | 4.45 s | 74.42% | 6.5 s | 6.37 s | 6.38 s | 6.38 s | 4.2 s | 4.65 s
COc1cccc(-c2nc(-c3ccccc3)c(-c3ccccc3)[nH]2)c1 | 4.56 s | 7.99 s | 4.12 s | 4.67 s | 37.21% | 6.75 s | 6.15 s | 8.79 s | 7.42 s | 4.12 s | 5.02 s
c1ccc(-c2nc(-c3ccccc3)c(-c3ccccc3)[nH]2)cc1 | 4.67 s | 5.78 s | 4.13 s | 4.63 s | 30.24% | 5.12 s | 5.28 s | 6.1 s | 6.07 s | 4.13 s | 4.58 s
COc1ccccc1-c1nc(-c2ccccc2)c(-c2ccccc2)[nH]1 | 5.98 s | 9.23 s | 4.21 s | 4.9 s | 65.12% | 7.64 s | 6.89 s | 9.25 s | 8.65 s | 4.21 s | 4.94 s
c1ccc(-c2nc[nH]c2-c2ccccc2)cc1 | 4.01 s | 4.02 s | 3.92 s | 4.66 s | 20.94% | 4.01 s | 4.83 s | 5.2 s | 5.05 s | 3.9 s | 4.83 s
COc1cc(-c2nc(-c3ccccc3)c(-c3ccccc3)[nH]2)ccc1O | 5.57 s | 8.34 s | 4.12 s | 4.68 s | 58.14% | 7.18 s | 6.2 s | 8.99 s | 7.92 s | 4.16 s | 5.23 s
Clc1cccc(-c2nc(-c3ccccc3)c(-c3ccccc3)[nH]2)c1 | 4.98 s | 8.18 s | 4.12 s | 4.68 s | 55.82% | 6.89 s | 6.18 s | 8.91 s | 7.78 s | 4.12 s | 5.14 s
CN(C)c1ccc(-c2nc(-c3ccccc3)c(-c3ccccc3)[nH]2)cc1 | 6.32 s | 10.18 s | 4.45 s | 4.5 s | 69.77% | 7.93 s | 7.16 s | 10.3 s | 8.33 s | 4.26 s | 4.76 s
O=[N+]([O-])c1cccc(-c2nc(-c3ccccc3)c(-c3ccccc3)[nH]2)c1 | 4.36 s | 5.82 s | 4.09 s | 4.55 s | 4.66% | 5.74 s | 4.6 s | 5.62 s | 4.62 s | 4.09 s | 4.56 s
Cc1ccccc1-c1nc(-c2ccccc2)c(-c2ccccc2)[nH]1 | 4.52 s | 5.52 s | 4.12 s | 4.5 s | 18.61% | 4.98 s | 4.67 s | 5.79 s | 4.79 s | 4.11 s | 4.55 s
O=[N+]([O-])c1ccccc1-c1nc(-c2ccccc2)c(-c2ccccc2)[nH]1 | 4.38 s | 4.39 s | 4.1 s | 4.5 s | 30.24% | 4.38 s | 4.62 s | 4.71 s | 4.67 s | 4.09 s | 4.52 s
Clc1ccccc1-c1nc(-c2ccccc2)c(-c2ccccc2)[nH]1 | 5.78 s | 8.85 s | 4.14 s | 4.67 s | 62.8% | 7.27 s | 6.25 s | 9.01 s | 8.2 s | 4.2 s | 4.62 s
Cc1ccc(-c2nc(-c3ccccc3)c(-c3ccccc3)[nH]2)cc1 | 4.82 s | 4.89 s | 4.14 s | 4.35 s | 11.63% | 4.82 s | 4.62 s | 4.82 s | 4.83 s | 4.14 s | 4.5 s
Oc1ccccc1-c1nc(-c2ccccc2)c(-c2ccccc2)[nH]1 | 5.82 s | 9.12 s | 4.18 s | 4.89 s | 60.47% | 7.53 s | 6.32 s | 9.16 s | 8.59 s | 4.2 s | 4.93 s
Cc1nc(-c2ccccc2)c(-c2ccccc2)[nH]1 | 4.28 s | 4.35 s | 4.17 s | 4.65 s | 25.59% | 4.35 s | 5.33 s | 5.52 s | 5.47 s | 4.12 s | 5.1 s
